The list is not random: actives were taken first. Their share in the collection is about 1.5%.
CAL PDZ FP-1 = human CAL PDZ-peptide interaction inhibition. Q9HD26. purified CAL PDZ, TMR-peptide fluorescence polarization, 1 h. inhibition, % at 20 µM. 330,000 tested, 0.02% active;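 active = highest replicate inhibition of at least 40%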
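System: purified tagged CAL PDZ domain construct (CerCALP). Schedule: 1 h incubation at room temperature before polarization reading. Medium: 25 mM sodium phosphate pH 7.4, 150 mM NaCl, TCEP, IgG, Thesit. Read-out: percent inhibition from loss of millipolarization. Measured by: FP readout, S and P plane fluorescence. Probe or stimulus: fluorescent TMR peptide probe.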
Keap1-Nrf2 PPI = disrupts human Keap1 binding to Nrf2 peptide. Keap1 Kelch-Nrf2 peptide fluorescence polarization, 1536-well. AID 504523. inhibition, % at 9.4 µM. Q14145. 340,000 tested, 0.15% active; in the data active = inhibition above about 12%;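 also: human Keap1 Kelch domain with fluorescein labeled Nrf2 9mer peptide probe; higher means more block of Keap1 binding to Nrf2 peptide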
Target sequence (Q14145 whole entry, looked up, the tested form may be a part): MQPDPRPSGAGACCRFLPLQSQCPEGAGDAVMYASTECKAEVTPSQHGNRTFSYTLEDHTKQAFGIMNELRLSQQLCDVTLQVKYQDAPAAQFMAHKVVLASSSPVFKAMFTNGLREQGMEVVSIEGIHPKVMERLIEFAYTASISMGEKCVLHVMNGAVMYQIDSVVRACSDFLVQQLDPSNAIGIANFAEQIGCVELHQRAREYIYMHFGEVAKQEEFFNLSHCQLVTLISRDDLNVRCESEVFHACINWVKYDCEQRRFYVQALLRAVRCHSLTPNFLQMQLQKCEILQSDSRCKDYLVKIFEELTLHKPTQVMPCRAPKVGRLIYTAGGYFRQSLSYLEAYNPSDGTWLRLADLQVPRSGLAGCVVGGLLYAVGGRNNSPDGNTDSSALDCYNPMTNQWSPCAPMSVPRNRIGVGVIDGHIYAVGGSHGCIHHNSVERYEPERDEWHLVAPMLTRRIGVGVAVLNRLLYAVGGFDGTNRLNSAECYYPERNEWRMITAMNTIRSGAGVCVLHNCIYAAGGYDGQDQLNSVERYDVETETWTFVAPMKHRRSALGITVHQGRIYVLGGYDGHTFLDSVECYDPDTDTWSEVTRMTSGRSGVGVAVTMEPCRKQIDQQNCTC
LANA-H2A inh = blocks KSHV LANA binding to histone H2A/H2B; Q9QR71; cell-free LANA-H2A/H2B peptide, fluorescence polarization; inhibition, % (test concentration not listed); 320,000 tested, 0.6% active; in the data active = inhibition mostly above about 10%, no sharp cut-off; inactive = mostly below about 6.7%
LANA DNA inh = inhibitors of KSHV LANA C-terminal domain DNA binding; MBP-C-LANA/FAM-LBS DNA binding, fluorescence polarization; inhibition, % at 9 µM; 340,000 tested, 0.078% active;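 active = highest replicate inhibition at or above 60% at 9 µM, even if other replicates fall short; inactive = all replicates below 60% inhibition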
CAL PDZ FP-2 = CAL PDZ (human) peptide binding inhibition. inhibition, % at 24.9 µM. Q9HD26. purified CAL PDZ, TMR-peptide fluorescence polarization, 1 h. 300,000 tested, 0.92% active. AID 602252;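 active = mean inhibition of at least 30% with at least half of replicates also reaching 30%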
CaV13 ICDI inh = Disruptors of the CACNA1D IQ motif to Ca2+-dependent inactivation inhibitor domain association, primary screening, Förster resonance energy transfer in intact living … | HEK cells, CFP/YFP FRET ICDI-IQ, plate reader, 10 min; percent FRET-ratio fall versus neutral wells | inhibition, % at 12.3 µM | 340,000 tested, 0.098% active;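 active = mean replicate inhibition of at least 30% and at least 1% of replicates passing that level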
Numbers stand for hits; i = inactive; nt = no result shown; + = active, no number.

SMILES	CAL PDZ FP-1	Keap1-Nrf2 PPI	LANA-H2A inh	LANA DNA inh	CAL PDZ FP-2	CaV13 ICDI inh
CCOC(=O)C1=CCC(c2ccc([N+](=O)[O-])cc2)N(S(=O)(=O)c2ccc(C)cc2)C1 (centres undefined)	nt	nt	nt	nt	nt	i
COC(=O)C1=C(C)N(Cc2ccc(C(F)(F)F)cc2)C(=NCc2ccccc2C(F)(F)F)NC1c1ccc(Cl)cc1 (centres undefined)	nt	nt	nt	nt	nt	i
CCc1ccccc1S(=O)(=O)Cc1ccc(C(=O)N2CCN(c3ccccc3OC)CC2)o1	i	i	nt	i	i	55
CCCCN1C(=O)C(CC(=O)NCCc2ccccn2)CC(C(=O)N2CCCCCC2)=C1C (centres undefined)	nt	nt	nt	nt	nt	i
CCOC(=O)C1(C(F)(F)F)N=C(c2ccccc2F)OC(N(C)C)=N1 (centres undefined)	i	i	i	i	i	i
CN1C(=O)N(C)N(Cc2ccccc2)C(=O)N1Cc1ccccc1	nt	nt	nt	nt	nt	i
N#Cc1c(NC(=O)COC(=O)c2ccc(S(=O)(=O)N3CCCC3)cc2)sc2c1CCCCC2	i	i	i	i	i	i
O=C(NCCCO)c1ccc2nc(-c3ccco3)c(-c3ccco3)nc2c1	i	i	nt	68.2	i	i
CN(Cc1ccc(Br)cc1)C(=O)CCN1C(=O)c2cccc([N+](=O)[O-])c2C1=O	i	i	i	i	70.7	i
CN(C)c1ccc(N=Nc2ccc(S(N)(=O)=O)cc2)cc1	i	i	i	i	44	i
O=C(Cc1ccc(Cl)cc1)NNc1c(F)c(F)cc(F)c1F	i	i	27	i	i	i
C=CCNc1oc(-c2cccs2)nc1S(=O)(=O)c1ccccc1	i	i	i	i	39	i
COc1cc(/C=C(\CC(=O)O)c2nc3ccccc3s2)ccc1OCC(=O)Nc1ccccc1F	i	i	nt	i	132.7	i
CCc1ccc(N2C(=O)CN(Cc3cccs3)C2=S)cc1	i	i	+	i	i	i
COC(=O)C1=C(C)N(Cc2ccc(C(F)(F)F)cc2)C(=NCc2ccc(C(F)(F)F)cc2)NC1c1ccccc1C(F)(F)F (centres undefined)	nt	nt	nt	nt	nt	i
O=C(Nc1nc2n(n1)C(c1ccc(F)cc1)CC(c1ccccc1)N2)c1ccco1 (centres undefined)	i	i	i	i	38	i
Cc1ccc(C)c(-n2ccnc2SCC(=O)c2c(N)n(C3CC3)c(=O)[nH]c2=O)c1	i	i	+	i	i	i
O=C(C(=O)N1CCC(CNC(=O)c2cccnc2Cl)CC1)c1cc2ccccc2o1	nt	nt	nt	nt	nt	i
NS(=O)(=O)c1ccc(CCNC(=O)COC(=O)c2ccc([N+](=O)[O-])o2)cc1	i	i	i	i	i	i
C[C@@H]1CCCCO[C@@H](CN(C)C(=O)Nc2ccccc2)[C@@H](C)CN([C@H](C)CO)C(=O)c2cc(NC(=O)NC3CCCCC3)ccc2O1	nt	nt	nt	nt	nt	i
CC(=O)N(/C=C1\SC(=S)N(c2ccccc2)C1=O)c1ccccc1	i	i	i	i	35	i
O=C(NCc1ccccc1)[C@@H]1CCCN1C(=O)[C@H]1CCCN1C(=O)c1ccc(F)c(C(F)(F)F)c1	nt	nt	nt	nt	nt	i
Cc1c(NC(=S)NNC(=O)CCC(=O)O)c(=O)n(-c2ccccc2)n1C	i	i	i	i	i	i
CC(=O)N1c2ccc(S(=O)(=O)NCCc3ccccc3)cc2CC1C (centres undefined)	i	i	i	i	i	i
COc1ccccc1CCn1cnc(-c2ccccc2F)c1CC(C)C	nt	nt	nt	nt	nt	i
SMILES	CAL PDZ FP-1	Keap1-Nrf2 PPI	LANA-H2A inh	LANA DNA inh	CAL PDZ FP-2	CaV13 ICDI inh
CC1CC(OC(=O)C(O)c2ccccc2)CC(C)(C)N1C (centres undefined)	i	i	17	i	i	i
O=C(O)c1ccccc1SCc1csc(-c2ccccc2)n1	i	i	12	i	i	i
Fc1ccc2nncc(SCc3ccccc3Cl)c2c1	i	i	nt	i	i	i
Cc1ccnn1CC(=O)N/N=C/c1ccc([N+](=O)[O-])s1	i	i	i	i	87.1	i
CC1CCCN(c2cccc3c2S(=O)(=O)N([C@H](C)c2ccccc2)C[C@@H](COCc2ccccc2)O3)C1 (some centres undefined)	nt	nt	nt	nt	nt	i
CCCc1c(-c2cccc(Br)c2)ncn1CCc1ccccc1OC	nt	nt	nt	nt	nt	i
CC(=O)N1CCC(N2CCN(Cc3ccc(C)cc3)C(CCO)C2)CC1 (centres undefined)	i	i	77	i	i	i
Cc1cc(=O)n2nc(N3CCC(C(=O)NCCc4ccc(Cl)cc4)CC3)sc2n1	i	i	i	i	68.3	i
COc1ccccc1OCc1ccc(C(=O)N(C)C)o1	i	i	i	i	i	i
COC(=O)[C@@H](Cc1c[nH]c2ccccc12)NC(=O)CNC(=O)c1ccccc1OC	i	i	i	i	i	i
Cc1ccc(C2c3c(n[nH]c3C)C(=O)N2Cc2ccccc2)cc1 (centres undefined)	nt	nt	nt	nt	nt	i
CN(C)S(=O)(=O)Oc1ccc(C(=O)Nc2cccc(C(F)(F)F)c2)cc1	i	i	i	i	38	i
COc1ccc(NS(=O)(=O)c2cccc(C(=O)O)c2)cc1S(=O)(=O)N1CCOCC1	i	i	i	i	nt	i
Cc1cc(C)cc(OCC(=O)Nc2ccccc2N2CCCCC2)c1	i	i	i	i	i	i
COc1ccc(OC(C)C(=O)NCc2cccnc2)cc1 (centres undefined)	nt	i	i	i	45.8	nt
Cc1ccccc1S(=O)(=O)N1CCCc2nc(C)c(C)cc21	nt	nt	nt	nt	nt	i
O=C(CC1C(=O)NCCN1Cc1cccc(F)c1)NCCCN1CCCC1=O (centres undefined)	i	i	15	i	i	i
O=S(=O)(c1ccccc1)n1ccc2ccccc21	i	i	i	i	47	i
Cn1cc(CNCc2ccccc2OCC(O)CN2CCc3ccccc3C2)cn1 (centres undefined)	i	i	i	i	i	i
O=C(NCc1ccccc1)[C@H]1CCCN1C(=O)[C@H]1CCCN1C(=O)c1ccc(F)c(F)c1	nt	nt	nt	nt	nt	i
CCn1cc(C2=NC(CC(C)C)CO2)c2ccccc21 (centres undefined)	i	i	i	i	65	i
COc1cc(NC(=O)c2ccccc2)c(OC)cc1NC(C)=O	i	i	i	i	i	i
CCN(CC(=O)NCc1cccs1)C(=O)c1ccc(S(=O)(=O)Nc2ccccc2Cl)cc1	i	i	i	i	i	i
COC(=O)CC1=C(C(=O)OC)C(c2cc(OC)c(OC)cc2OC)C(C#N)=C(N)O1 (centres undefined)	i	i	14	i	i	i
CCOC(=O)N1CCC(N2C(=O)c3ccccc3C2Nc2ccc(S(=O)(=O)N(CC)CC)cc2)CC1 (centres undefined)	i	i	i	i	67	i
SMILES	CAL PDZ FP-1	Keap1-Nrf2 PPI	LANA-H2A inh	LANA DNA inh	CAL PDZ FP-2	CaV13 ICDI inh
CCCNC(=O)C1CCC(CNS(=O)(=O)c2ccc3c(c2)CC(C)N3C(C)=O)CC1 (centres undefined)	i	i	i	i	82.3	i
CCCCOCC1CN(CCCC)S(=O)(=O)c2c(cccc2Sc2ccc(OC)c(OC)c2)O1 (centres undefined)	nt	nt	nt	nt	nt	i
O=C(Cc1cccc2ccccc12)NC(=S)Nc1cccc(C(=O)O)c1	i	i	i	i	i	i
Cn1nc(C(=O)Oc2cc(=O)n(C)c3ccccc23)c2ccccc2c1=O	i	i	i	i	36	i
O=C(C[C@H]1C/C=C\C[C@@H](Cc2ccc(F)cc2)C(=O)O[C@H](c2ccccc2)CNC1=O)N[C@@H](CO)Cc1ccccc1	i	i	i	i	i	i
C#CCNC(=O)C[C@@H]1C[C@@]2(C(=O)OC)CC(C)(C)CC=C2N(Cc2ccccc2)C1=O	nt	nt	nt	nt	nt	i

Source: PubChem (Broad Institute)
